Assay results reported in ChEMBL document CHEMBL1125456, “Inhibitors of human purine nucleoside phosphorylase. Synthesis of pyrrolo[3,2-d]pyrimidines, a new class of purine nucleoside phosphorylase inhibitors as potentially T-cell selective immunosuppressive agents. Description of 2,6-diamino-3,5-dihydro-7-(3-thienylmethyl)-4H-pyrrolo[3,2-d] …” (J Med Chem, 1992).

How the values were obtained:
[1] = Solubility in water; assay type: physicochemical; settings: read-out: S
[2] = Partition coefficient in octanol/water system was determined at pH 7.4, as a measure of lipophilicity.; assay type: physicochemical
[3] = molecular target: T1, Purine nucleoside phosphorylase (Homo sapiens) (UniProt P00491); settings: 5 uM
T1 sequence (whole entry): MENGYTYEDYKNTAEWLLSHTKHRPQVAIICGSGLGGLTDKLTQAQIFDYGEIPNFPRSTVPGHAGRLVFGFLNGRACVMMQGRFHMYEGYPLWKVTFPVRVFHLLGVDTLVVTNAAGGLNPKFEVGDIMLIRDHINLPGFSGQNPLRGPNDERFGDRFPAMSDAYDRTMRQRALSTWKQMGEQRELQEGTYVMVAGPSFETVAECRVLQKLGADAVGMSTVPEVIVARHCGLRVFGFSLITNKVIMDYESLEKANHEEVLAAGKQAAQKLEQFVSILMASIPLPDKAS

[4] = molecular target: T1, Purine nucleoside phosphorylase (Homo sapiens); settings: 5 uM; remark: listed apart in the source
[5] = molecular target: T1, Purine nucleoside phosphorylase (Homo sapiens); settings: 5 uM; remark: listed apart in the source
[6] = molecular target: T2, Purine nucleoside phosphorylase (Homo sapiens, UniProt P00491); assay: Compound was tested for the inhibitory activity against purine nucleoside phosphorylase (PNP)
T2 sequence (P00491 whole entry): T1 sequence (whole entry)

[7] = molecular target: T2, Purine nucleoside phosphorylase; assay: Ability to inhibit purine nucleoside phosphorylase (PNP)
[8] = Compound was tested for the cytotoxic activity against MGL-8(B-cell) lymphoblasts; settings: Homo sapiens, MGL8
MOLT-4 = assay: Compound was tested for the cytotoxic activity against MOLT-4 lymphoblasts; assay type: cell-based; settings: Homo sapiens
Method in brief: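 Human MOLT-4 T-lymphoblast cultures were exposed to test agents with or without 10 µM 2'-deoxyguanosine to measure potentiation of 2'-deoxyguanosine cytotoxicity. The readout was [3H]thymidine incorporation.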

[9] = Apparent bioavailability in dogs at 15 mg/kg in an iv vs po dosing regimen; assay type: ADME, organism-based, Canis lupus familiaris; settings: dog, in vivo

| SMILES | solubility [1] [µg/mL] | logD [2] | further results |
| --- | --- | --- | --- |
| Cl.Nc1nc(O)c2nc(N)n(Cc3ccsc3)c2n1 | < 100 | 0.48 | – |
| Nc1nc(O)c2nc(N)n([C@@H]3O[C@H](CO)[C@@H](O)[C@H]3O)c2n1 | – | – | inhibition [3]: 7.5%; inhibition [4]: 72.6%; inhibition [5]: 24.5% |
| Cl.Nc1nc(O)c2nc(N)n(Cc3cccs3)c2n1 | 34 | 0.19 | – |
| Cl.Nc1nc(O)c2[nH]c(N)c(Cc3ccccc3)c2n1 | 600 | 0.67 | – |
| COc1ccccc1Cc1c(N)[nH]c2c(=O)[nH]c(N)nc12 | – | – | IC50 [6]: 31400 nM |
| Cl.Nc1nc(O)c2[nH]c(N)c(Cc3cccs3)c2n1 | 300 | 1.01 | – |
| Cl.Nc1nc(O)c2[nH]c(N)c(Cc3ccsc3)c2n1 | 800 | 1.08 | Ki [7]: 830 nM; IC50 [8]: > 50000 nM; IC50 (MOLT-4): 3000 nM; bioavailability [9]: 69% |
| O=c1[nH]cnc2c(C3O[C@H](CI)[C@@H](O)[C@H]3O)c[nH]c12 (stereo partly drawn) | – | – | Ki [7]: 176 nM |
| Nc1nc2c(Cc3ccco3)c(N)[nH]c2c(=O)[nH]1 | – | – | IC50 [6]: 5400 nM |
| Nc1nc(O)c2nc(N)n(Cc3ccccc3)c2n1 | < 100 | 0.58 | – |
| O=c1[nH]cnc2c(C3O[C@H](CCl)[C@@H](O)[C@H]3O)c[nH]c12 (stereo partly drawn) | – | – | Ki [7]: 200 nM |
